# Screens (PubChem)
# Mdm2-MdmX inh = disrupts the human Mdm2-MdmX interaction. SaOS-2 split-luciferase Mdm2/MdmX complementation, luminescence. inhibition, % at 8 µM. actives 3% (n = 330,000). O15151+Q00987. AID 485346;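 active means inhibition of at least 50% at 8 µM in the primary screen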
# Beta2AR agonist = human beta-2 adrenergic receptor agonism by FAP | Am2.2-beta2AR cells, FAP receptor internalization, flow cytometry | response, % (test concentration not listed) | actives 0.43% (n = 340,000) | AID 504454;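 active means response above a set limit, near 3 SD of response in nonfluorescent compounds, cut at about 42% in these data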
# Target sequence (P07550 whole entry, looked up): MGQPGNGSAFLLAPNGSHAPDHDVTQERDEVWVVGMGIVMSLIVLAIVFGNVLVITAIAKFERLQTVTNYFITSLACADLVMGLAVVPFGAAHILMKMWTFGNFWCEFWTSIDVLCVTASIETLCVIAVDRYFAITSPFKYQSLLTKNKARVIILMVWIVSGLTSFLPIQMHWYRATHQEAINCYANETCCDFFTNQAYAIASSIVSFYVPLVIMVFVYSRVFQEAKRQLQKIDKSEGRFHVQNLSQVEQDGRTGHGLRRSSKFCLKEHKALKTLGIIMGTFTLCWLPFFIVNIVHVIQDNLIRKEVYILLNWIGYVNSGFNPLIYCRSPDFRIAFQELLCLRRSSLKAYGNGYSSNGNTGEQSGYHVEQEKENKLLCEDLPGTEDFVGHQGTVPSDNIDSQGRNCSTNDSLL
# Dynein cargo inh = dynein cargo transport inhibition; actives 0.47% (n = 220,000); z-score, hits read low; 3617.4 mouse cells, GR-EGFP nuclear translocation imaging; test concentration mostly 20 µM; stimulated with dexamethasone, 1 µM; active compounds read low;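 active means plate z-score of nuclear minus cytoplasmic receptor signal below a set negative limit, without overly bright fluorescence or cell loss, cut at about -3.5 in these data, passing the limit was not always enough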;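 further: z-score of nuclear minus cytoplasmic ring GR-EGFP intensity difference per well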
#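 Buffer or medium – tet-free medium with charcoal-stripped serum · Signal – automated 10x imaging of fixed Hoechst-stained cells · Also added – dexamethasone agonist, 1.0 µM final, for 30 min · Incubation – induction 48 h, compound 1 h, agonist 30 min · Read-out – GR-EGFP nuclear translocation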
# UPR CHOP act = apoptotic UPR (CHOP) activation; AID 449763; activation, % at 10 µM; actives 0.34% (n = 330,000); CHO-CHOP luciferase reporter, luminescence; percent of tunicamycin response over DMSO baseline;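 active means at 10 µM dose, activation of 40% or more, normalized to positive control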;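 further: 100% = tunicamycin at 10 µg/mL and 0% = DMSO alone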
#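 Test system: CHO-CHOP cells, stable luciferase reporter of PERK-eIF2a-CHOP signalling | Quantity: 500 CHO-CHOP cells per well | Buffer or medium: F12 plus 10% serum | Compound dosing: 10 µM single point, 0.5% DMSO | Schedule: 6 h compound treatment, 37 °C | Signal: Luciferase luminescence | Control set: Tunicamycin high control, DMSO low control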
# Mdm2 ligase inh = blocks human Mdm2 ubiquitin ligase activity; signal enhancement, % at 5 µM; actives 0.11% (n = 210,000); AID 1230; cell-based MDM2 ubiquitination luciferase reporter, 2 h; 0 = plate control, 100 = twice control, blank-subtracted;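 active means signal enhancement of 30% or more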;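 further: luminescence tracks abundance of the self-degrading MDM2-luciferase fusion protein; higher signal means inhibition of MDM2 E3 ligase activity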
#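 Material: stable MDM2–luciferase fusion reporter cells / Quantity: 2000 cells/well / Dosing: single 5 µM compound dose, 0.2% final DMSO / Buffer or medium: DMEM / Schedule: 4 h cell settling then 2 h compound exposure, 37 °C / Detection: luminescence with SteadyLite reagent, 15 min at room temperature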
# UPR XBP1 act = adaptive UPR (XBP1) activation. AID 463104. actives 0.33% (n = 330,000). CHO-XBP1 luciferase reporter, IRE1-XBP1 UPR activation, luminescence; percent of tunicamycin response, DMSO as zero. activation, % at 20 µM;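 active means versus positive control, 20 µM dose yields 30% or more activation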;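 further: 100% = tunicamycin at 10 µg/mL and 0% = DMSO only wells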
#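 Material: CHO cell line with stable XBP1 luciferase reporter; buffer or medium: F12 medium containing 10% fetal bovine serum; compound: single point, 20 µM final compound, 1% DMSO; incubation: 6 h treatment, 37 °C; measured by: glow luminescence from Steady-Glo reagent; evaluation: activation, % of tunicamycin; control set: tunicamycin high, DMSO low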
# Mdm2-MdmX conf = confirmation of human Mdm2/MdmX interaction inhibitors; shares compounds with Mdm2-MdmX inh; Mdm2-MdmX binding, luminescent assay; inhibition, % at 8 µM; actives 55% (n = 10,000); AID 489028; in the data active means inhibition above about 40%
# FLuc counter = inhibits full-length luciferase, flagging false Mdm2/MdmX hits | actives 77% (n = 6,200) | shares compounds with Mdm2-MdmX inh | inhibition, % at 8 µM | SaOS-2 full-length luciferase counterscreen, luminescence;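 active means mean inhibition at 8 µM reaching about 37%, which flags the compound as non-specific, limit read from the data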;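 further: p53-null SaOS-2 cells with luciferase driven by a doxycycline-inducible promoter; compound on cells about two nights before reading with doxycycline added after day one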
# Active calls of the source: *; nt = no result given. A selection: hits, their analogues and other compounds. The true share with any hit is near 3.7%.
SMILES,Mdm2-MdmX inh,Beta2AR agonist,Dynein cargo inh,UPR CHOP act,Mdm2 ligase inh,UPR XBP1 act,Mdm2-MdmX conf,FLuc counter
COc1ccc(-c2nc(CN3CCN(Cc4ccccc4)CC3)c(C)o2)cc1,-7,-20,nt,4,nt,-3,nt,nt
C#CCOCCOCCOCCNc1nc(N2CCN(C(=O)CCCCCCCCCCNC(=O)[C@H](CCCCN)n3cc(C)nn3)CC2)nc(N2CCN(C(=O)CCCCCCCCCCNC(=O)[C@@H]([C@H](C)CC)n3cc(CCCCCN)nn3)CC2)n1,100*,-534,nt,-2,nt,9,100*,21
CN(Cc1ccccc1)C1=CC(=[N+]2CCCCC2)CC(C)(C)C1,72*,2,0.94,-1,nt,0,67*,39*
Cc1cccc(C)c1NS(=O)(=O)c1ccc(-c2cnc(C3CC3)o2)cc1,82*,21,nt,0,nt,16,53*,93*
O=C(Nc1cccc(Cl)c1)Nc1cc(S(=O)(=O)N2CCCCC2)ccc1Cl,89*,5,-0.6,15,-9,16,91*,51*
COCCn1cc(C(=O)N2CCN(C)CC2)c2c3ccccc3n(C)c2c1=O,-3,-2,-0.26,0,-6,-1,nt,nt
O=C(c1cccs1)N1CCc2c([nH]c3ccccc23)C1c1ccc(Cl)cc1 (centres undefined),73*,6,0.2,0,-26,-1,58*,97*
CCN(CC)CCNC(=O)c1ccc(NC(=O)c2cn(-c3ccc(F)cc3)nc2-c2cccc(OC)c2)cc1,96*,9,nt,6,nt,-1,58*,28
C=CCC[C@H](Cc1ccc(F)cc1)C(=O)OC[C@H](Cc1c[nH]c2ccccc12)NC(=O)[C@@H](CC=C)CC(=O)N(CCO)Cc1ccccc1,87*,8,nt,13,nt,2,20,nt
COc1ccc(Br)cc1C(C[N+](=O)[O-])c1c(N)n(C)c(=O)n(C)c1=O (centres undefined),50*,5,-1.6,13,-11,5,9,nt
COc1ccc(OCC(=O)Nc2cc3oc4ccccc4c3cc2OC)cc1,93*,-7,0.47,6,0,25,67*,89*
CC(NC(=O)C(NS(=O)(=O)c1cccs1)C(C)C)c1ccc(S(N)(=O)=O)cc1 (centres undefined),1,1,nt,2,nt,2,nt,nt
CN(C)c1ccc(-n2cccc2/C=C/[N+](=O)[O-])cc1,65*,27,-1.8,17,25,1,34,nt
CCOc1cc(N2CCOCC2)c(OCC)cc1NC(=O)c1nn(CC)c(=O)c2ccccc12,86*,17,nt,11,nt,3,49*,87*
CC1=NOC(=O)/C1=C\c1ccc(-c2ccc(Cl)c(C(=O)O)c2)o1,16,10,-0.57,-1,-8,-4,nt,nt
O=C1ON=C(c2ccccc2)/C1=C/c1ccccc1,2,8,nt,0,nt,-6,nt,nt
CCn1cc([N+](=O)[O-])c(C(=O)N2N=C(c3ccc(O)c(OC)c3)CC2c2ccccc2O)n1 (centres undefined),21,-2,0.17,2,9,0,nt,nt
CC(=O)[C@]1(O)Cc2c(O)c3c(c(O)c2[C@@H](O[C@H]2C[C@H](N)[C@H](O)[C@H](C)O2)C1)C(=O)c1ccccc1C3=O,100*,nt,nt,-4,nt,-8,98*,2
COc1cccc2sc3ccc(C#CC4(N)CCCCC4)cc3c(=O)c12,19,26,nt,4,nt,12,nt,nt
CCc1ccc(S(=O)(=O)NC(=S)NC2CCCCC2)cc1,-21,7,1.4,-1,-6,-4,nt,nt
O=C(Nc1cccc2c1CCCC2)c1ccc(Cl)c([N+](=O)[O-])c1,56*,-8,0.027,1,-2,-4,27,nt
C/C(=N\NC(=O)c1cccnc1)c1cc2ccccc2o1,30,3,0.36,-1,-11,-2,nt,nt
O=C(COC(=O)c1cc(S(=O)(=O)N2CCOCC2)ccc1Cl)NCc1ccccc1,-3,-2,nt,0,nt,-2,nt,nt
Cn1ncc(Cl)c1C(=O)N1CCN(c2ccc(Cl)c(Cl)c2)CC1,21,11,nt,4,nt,-6,nt,nt
CC1=CC(C)(C)N(C(=O)Nc2ccccc2)c2ccccc21,-38,7,0.21,2,-24,-1,nt,nt
SMILES,Mdm2-MdmX inh,Beta2AR agonist,Dynein cargo inh,UPR CHOP act,Mdm2 ligase inh,UPR XBP1 act,Mdm2-MdmX conf,FLuc counter
COc1cc2c(cc1OC)CN(C(=O)c1cccs1)CC2,14,-26,-0.28,2,-8,-2,nt,nt
CN(C)S(=O)(=O)c1cccc(NC(=O)c2cc(-c3cccs3)nn2-c2cccc(Cl)c2)c1,50*,-1,-0.99,1,4,-3,58*,65*
Cc1ccc2c(C(=O)CN3CCSCC3)c(C)[nH]c2c1,18,-1,0.64,2,-8,-4,nt,nt
Cc1cc(C)cc(NC(=O)COC(=O)COc2ccc(N(C)S(=O)(=O)c3cccs3)cc2)c1,11,2,nt,0,nt,0,nt,nt
CCOC(=O)c1[nH]c(C)c(C(=O)N2CCN(c3ccccc3)CC2)c1C,-19,-3,-0.044,0,-14,-3,nt,nt
Cc1ccc(/C=C/c2onc(C)c2S(=O)(=O)N2CCC(C(=O)N3CCCCC3)CC2)cc1,44,8,nt,1,nt,4,nt,nt
COc1cc(C(CCN2CCCC2)c2c(OC)cc(OC)c3ccc(=O)oc23)cc(OC)c1OC (centres undefined),-7,0,0.39,-2,-4,0,nt,nt
O=C(O/N=C(\c1ccccc1)c1ccccn1)c1cccc2ccccc12,87*,1,-0.32,2,-8,3,29,nt
Cc1ccc2c(c1)c1c3n2CCCNC3CCC1 (centres undefined),22,10,-1,-1,-4,1,nt,nt
COc1ccc(-c2csc(-n3ncc(-c4ccccn4)c3N)n2)cc1,58*,3,1.1,0,-1,1,6,nt
Cc1cccc(NC(=O)Nc2ccc(C#N)cc2)n1,78*,2,-0.38,7,-33,-2,67*,78*
CC(C)c1nnc(NC(=O)c2ccc3c(c2)OCO3)s1,-5,2,-0.36,-5,-68,-10,nt,nt
Cc1[nH]nc2ncc(C(=O)c3ccccc3O)cc12,81*,1,1.2,-4,-23,-1,81*,30
CC1(C)CC(=O)N(c2cc(Cl)cc(Cl)c2)C(=O)C1,-18,6,nt,-1,nt,1,nt,nt
COc1ccc(-c2c(-c3cc(OC)c(OC)c(OC)c3)noc2C)cn1,54*,13,nt,1,nt,6,55*,74*
O=C(Nc1ccc(N2CCOCC2)c(S(=O)(=O)Nc2ccccc2Cl)c1)c1ccccc1,54*,12,nt,-3,nt,-3,14,nt
Cc1ccc(NC(=O)[C@H](Cc2c[nH]c3ccccc23)NC(=O)[C@@H]2Cc3ccccc3CN2)c(C)c1,97*,3,nt,2,nt,-2,82*,49*
O=C(N=C1SC2CS(=O)(=O)CC2N1c1ccc(Cl)cc1Cl)C1CC1 (centres undefined),-2,-1,nt,-1,nt,-6,nt,nt
